Laboratory results as given in ChEMBL document CHEMBL3352586, “Pyridyl benzamides as a novel class of potent inhibitors for the kinetoplastid Trypanosoma brucei” (J Med Chem, 2014).
In brackets after ≈: the same amount, converted by molar mass.

Tests used:
[1] = system: Trypanosoma brucei brucei; assay: Antimicrobial activity against bloodstream form of Trypanosoma brucei brucei 427 after 48 hrs by alamar blue assay; format: functional, organism-based; conditions: Trypanosoma brucei, 427, 48 h
[2] = system: Trypanosoma brucei brucei; assay: Antimicrobial activity against bloodstream form of Trypanosoma brucei brucei 427 at 10 uM after 48 hrs by alamar blue assay; format: functional; conditions: Trypanosoma brucei, 427, 48 h
[3] = Selectivity index, ratio of IC50 for HEK293 cells to IC50 for Trypanosoma brucei brucei 427; format: toxicity, cell-based; conditions: human, read-out: Ratio IC50
[4] = system: Trypanosoma brucei rhodesiense; assay: Antimicrobial activity against bloodstream form of Trypanosoma brucei rhodesiense STIB 900 after 70 hrs by alamar blue assay; format: functional, organism-based; conditions: STIB 900, 70 h
In short: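 Trypanosoma brucei rhodesiense STIB 900 bloodstream-form trypomastigotes, with melarsoprol as reference drug.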

Leishmania donovani = assay: Antimicrobial activity against amastigote form of Leishmania donovani MHOM/ET/67/L82 after 70 hrs by alamar blue assay; format: functional, organism-based; conditions: MHOM/ET/67/L82, 70 h
In short: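 Leishmania donovani MHOM-ET-67/L82 axenic amastigotes, with miltefosine as reference drug.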

Plasmodium falciparum = assay: Antimicrobial activity against erythrocytic stage of Plasmodium falciparum NF54 infected in human washed RBC assessed as [3H]-hypoxanthine incorporation incubated for 48 hrs prior to [3H]-hypoxanthine addition measured after 24 hrs by liquid scintillation counting analysis; format: functional, organism-based
L6 = assay: Cytotoxicity against rat L6 cells after 70 hrs by alamar blue assay; format: cell-based; conditions: L6, 70 h
In short: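 Cytotoxicity on the rat skeletal myoblast L-6 strain, with podophyllotoxin as reference drug.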

Trypanosoma cruzi = assay: Antimicrobial activity against amastigote form of Trypanosoma cruzi Tulahuen C2C4 infected in rat L6 cells after 96 hrs by microscopic analysis; conditions: Tulahuen C2C4, L6, 96 h
[5] = Partition coefficient, log D of the compound at pH 7.4 by HPLC method; format: physicochemical; conditions: octanol/water
In short: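 Distribution coefficient at pH 7.4 was measured chromatographically.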

[6] = Kinetic solubility of the compound at 10 mg/ml at pH 2 by nephelometry; format: physicochemical; conditions: buffer, read-out: Kinetic_solubility
In short: (§1)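 Kinetic solubility was read by nephelometry at pH 2 and pH 6.5 and reported as μg/mL ranges.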

[7] = Kinetic solubility of the compound at 10 mg/ml at pH 6.5 by nephelometry; format: physicochemical; conditions: buffer, read-out: Kinetic_solubility; in short: as §1
[8] = Plasma protein binding in human […] by chromatographic method; format: ADME, cell-free; conditions: read-out: PPB (converted)
In short: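 Human plasma protein binding was estimated by a chromatographic method.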

Liver microsome [9] = assay: Intrinsic clearance in human liver microsomes at 1 uM after 60 mins by LC-MS analysis; format: ADME; conditions: 1 h
In short: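 In vitro intrinsic clearance was measured in human liver microsomes and expressed per mg protein. A hepatic extraction ratio (E_H) was predicted from the in vitro data.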

[10] = Selectivity index, ratio of IC50 for rat L6 cells to IC50 for bloodstream form of Trypanosoma brucei rhodesiense STIB 900; format: toxicity, cell-based; conditions: read-out: Ratio IC50
In short: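 Bloodstream-form trypomastigotes of T. b. rhodesiense STIB 900 run with melarsoprol as reference drug. The counter-screen used the rat skeletal myoblast L-6 line, with podophyllotoxin as reference. The index is the L-6 IC50 divided by the parasite IC50.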

[11] = system: Trypanosoma brucei brucei; assay: Trypanocidal activity against Trypanosoma brucei brucei after 24 hrs by hemocytometry relative to control; format: functional
In short: (§2)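 T.b. brucei parasites were seeded and held 24 h at 37 °C/5% CO₂. Compounds were diluted in DMEM and added to give the MIC, defined as the lowest concentration at the plateau (>95% activity) of the Alamar blue assay. Wells were viewed by microscope after 24, 48 and 72 h, and sampled wells were counted by hemocytometer. Percentage killed was taken against puromycin (1.15 μM) and 0.4% DMSO controls, in duplicate.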

[12] = system: Trypanosoma brucei brucei; assay: Trypanocidal activity against Trypanosoma brucei brucei after 48 hrs by hemocytometry relative to control; format: functional; in short: as §2
[13] = system: Trypanosoma brucei brucei; assay: Trypanocidal activity against Trypanosoma brucei brucei after 72 hrs by hemocytometry relative to control; format: functional; in short: as §2
Liver microsome [14] = assay: Drug metabolism in human liver microsomes assessed as M+32 formation at 1 uM after 60 mins by LC-MS analysis in presence of NADPH/UDPGA; format: ADME; conditions: 1 h
Liver microsome [15] = assay: Drug metabolism in human liver microsomes assessed as M-111 formation at 1 uM after 60 mins by LC-MS analysis in presence of NADPH; format: ADME; conditions: 1 h
Liver microsome [16] = assay: Drug metabolism in human liver microsomes assessed as M+32 formation at 10 uM after 60 mins by LC-MS analysis in presence of NADPH; conditions: 1 h
Liver microsome [17] = assay: Drug metabolism in human liver microsomes assessed as M+16 formation at 10 uM after 60 mins by LC-MS analysis in presence of NADPH; conditions: 1 h
Liver microsome [18] = assay: Drug metabolism in human liver microsomes assessed as M+16 formation at 10 uM after 60 mins by LC-MS analysis in presence of NADPH/UDPGA; conditions: 1 h
Liver microsome [19] = assay: Drug level in human liver microsomes treated with N-(5-fluoropyridin-2-yl)-2-methylbenzamide at 10 uM after 60 mins by LC-MS analysis in presence of NADPH; conditions: 1 h
Liver microsome [20] = assay: Drug level in human liver microsomes treated with N-(4-chloropyridin-2-yl)-3-fluoro-2-methylbenzamide at 1 uM after 60 mins by LC-MS analysis in presence of NADPH; format: ADME; conditions: 1 h

Cc1ccccc1C(=O)Nc1ccccn1
IC50 [1]: 3.03 µM | inhibition at 10 µM [2]: 80% | selectivity ratio [3]: 27.5 | IC50 [4]: 2.1 µM | IC50 (Leishmania donovani): 48 µM | IC50 (Plasmodium falciparum): 36 µM | IC50 (L6): 156 µM | IC50 (Trypanosoma cruzi): 152 µM

Cc1ccnc(NC(=O)c2ccccc2C)c1
logD [5]: 2.8 | solubility kinetic [6]: > 100 µg/mL | solubility kinetic [7]: 25 µg/mL (≈ 110 µM) | fraction unbound [8]: 0.299 | CLint (Liver microsome [9]): 129 µL/min/mg | IC50 [1]: 2.1 µM | selectivity ratio [3]: > 37 | IC50 [4]: 0.36 µM | IC50 (Leishmania donovani): > 133 µM | IC50 (Plasmodium falciparum): 124 µM | IC50 (L6): 146 µM | IC50 (Trypanosoma cruzi): 173 µM

Cc1ccccc1C(=O)Nc1cc(Cl)ccn1
logD [5]: 3.4 | solubility kinetic [6]: 25 µg/mL (≈ 101 µM) | solubility kinetic [7]: 12.5 µg/mL (≈ 50.7 µM) | fraction unbound [8]: 0.134 | CLint (Liver microsome [9]): 128 µL/min/mg | IC50 [1]: 2.1 µM | selectivity ratio [3]: > 38 | IC50 [4]: 0.61 µM | IC50 (Leishmania donovani): 168 µM | IC50 (Plasmodium falciparum): 88 µM | IC50 (L6): 224 µM | IC50 (Trypanosoma cruzi): 168 µM

Cc1ccccc1C(=O)Nc1cc(C#Cc2ccccc2)ccn1
logD [5]: 4.7 | solubility kinetic [6]: 1.6 µg/mL (≈ 5.12 µM) | solubility kinetic [7]: < 1.6 µg/mL | fraction unbound [8]: 0.017 | CLint (Liver microsome [9]): 27 µL/min/mg | IC50 [1]: 1.7 µM | selectivity ratio [3]: > 51 | IC50 [4]: 0.061 µM | IC50 (Leishmania donovani): > 96 µM | IC50 (Plasmodium falciparum): 9.7 µM | IC50 (L6): 198 µM | IC50 (Trypanosoma cruzi): 71 µM

Cc1ccccc1C(=O)Nc1cc(-c2ccccc2)ccn1
IC50 [1]: 2 µM | selectivity ratio [3]: 31 | IC50 [4]: 0.97 µM | IC50 (Leishmania donovani): > 124 µM | IC50 (Plasmodium falciparum): 91 µM | IC50 (L6): 70 µM | IC50 (Trypanosoma cruzi): 66 µM

Cc1c(F)cccc1C(=O)Nc1ccccn1
logD [5]: 2.6 | solubility kinetic [6]: 50 µg/mL (≈ 217 µM) | solubility kinetic [7]: 25 µg/mL (≈ 109 µM) | fraction unbound [8]: 0.321 | CLint (Liver microsome [9]): 58 µL/min/mg | IC50 [1]: 0.89 µM | selectivity ratio [3]: 94 | IC50 [4]: 0.61 µM | IC50 (Leishmania donovani): > 131 µM | IC50 (Plasmodium falciparum): 103 µM | IC50 (L6): 310 µM | IC50 (Trypanosoma cruzi): 198 µM

Cc1cc(Br)ccc1C(=O)Nc1ccccn1
logD [5]: 3.2 | solubility kinetic [6]: > 100 µg/mL | solubility kinetic [7]: > 100 µg/mL | fraction unbound [8]: 0.119 | CLint (Liver microsome [9]): 97 µL/min/mg | selectivity ratio [10]: > 4000 | IC50 [1]: 1.1 µM | selectivity ratio [3]: 60 | IC50 [4]: 0.045 µM | IC50 (Leishmania donovani): > 103 µM | IC50 (Plasmodium falciparum): 48 µM | IC50 (L6): 193 µM | IC50 (Trypanosoma cruzi): 100 µM

Cc1ccc(C(=O)Nc2ccccn2)c(C)c1
IC50 [1]: 0.98 µM | selectivity ratio [3]: 85 | IC50 [4]: 0.24 µM | IC50 (Leishmania donovani): > 133 µM | IC50 (Plasmodium falciparum): 93 µM | IC50 (L6): 283 µM | IC50 (Trypanosoma cruzi): 187 µM

Cc1c(C(=O)Nc2ccccn2)ccc(F)c1F
logD [5]: 2.8 | solubility kinetic [6]: 50 µg/mL (≈ 201 µM) | solubility kinetic [7]: 25 µg/mL (≈ 101 µM) | fraction unbound [8]: 0.361 | CLint (Liver microsome [9]): 154 µL/min/mg | Activity [11]: 92% | Activity [12]: 99.95% | Activity [13]: 99.9% | IC50 [1]: 0.41 µM | selectivity ratio [3]: 205 | IC50 [4]: 0.1 µM | IC50 (Leishmania donovani): > 121 µM | IC50 (Plasmodium falciparum): 17 µM | IC50 (L6): 308 µM | IC50 (Trypanosoma cruzi): 176 µM

Cc1ccnc(NC(=O)c2ccc(F)c(F)c2C)c1
IC50 [1]: 0.9 µM | selectivity ratio [3]: 93 | IC50 [4]: 0.64 µM | IC50 (Leishmania donovani): > 113 µM | IC50 (Plasmodium falciparum): 72 µM | IC50 (L6): 223 µM | IC50 (Trypanosoma cruzi): 147 µM

Cc1c(F)cccc1C(=O)Nc1cc(Cl)ccn1
logD [5]: 2.3 | solubility kinetic [6]: 12.5 µg/mL (≈ 47.2 µM) | solubility kinetic [7]: 12.5 µg/mL (≈ 47.2 µM) | fraction unbound [8]: 0.283 | CLint (Liver microsome [9]): 254 µL/min/mg | Drug metabolism (Liver microsome [14]): metabolite_detected | Drug metabolism (Liver microsome [15]): metabolite_detected | Activity [11]: 64.23% | Activity [12]: 83.7% | Activity [13]: 98.8% | IC50 [1]: 0.47 µM | selectivity ratio [3]: 177 | Drug metabolism (Liver microsome [16]): metabolite_detected | Drug metabolism (Liver microsome [17]): metabolite_detected | Drug metabolism (Liver microsome [18]): metabolite_detected

Cc1ccccc1C(=O)N(O)c1ccc(F)cn1
Drug metabolism (Liver microsome [19]): metabolite_detected

Cc1ccccc1C(=O)Nc1ccc(O)cn1
Drug metabolism (Liver microsome [19]): metabolite_detected

Cc1c(F)cccc1C(N)=O
Drug metabolism (Liver microsome [20]): metabolite_detected

N=C(N)c1ccc(OCCCCCOc2ccc(C(=N)N)cc2)cc1 [PENTAMIDINE]
Activity [11]: 58.1% | Activity [12]: 100% | Activity [13]: 100%

COc1ccc(C[C@H](N)C(=O)N[C@H]2[C@@H](O)[C@H](n3cnc4c(N(C)C)ncnc43)O[C@@H]2CO)cc1 [PUROMYCIN]
Activity [11]: 100% | Activity [12]: 100% | Activity [13]: 100%
